Experimental data from ChEMBL document CHEMBL3992547, “Antimicrobial activity of rhodanine-3-acetic acid derivatives” (Bioorg Med Chem, 2017).
Values after ≈ are worked out from the molar mass of the structure shown. Active and inactive are the calls of the source. No cut-off for these calls is given here.

How the values were obtained:
[1] = system: Mycobacterium tuberculosis; assay: Antimycobacterial activity against Mycobacterium tuberculosis H37Rv 331/88 measured after 14 days by micromethod; type: functional; conditions: H37Rv 331/88, 336 h
[2] = system: Mycobacterium tuberculosis; assay: Antimycobacterial activity against Mycobacterium tuberculosis H37Rv 331/88 measured after 21 days by micromethod; type: functional; conditions: H37Rv 331/88, 504 h
[3] = system: Mycobacterium avium; assay: Antimycobacterial activity against Mycobacterium avium 330/88 measured after 14 days by micromethod; type: functional; conditions: 330/88, 336 h
[4] = system: Mycobacterium avium; assay: Antimycobacterial activity against Mycobacterium avium 330/88 measured after 21 days by micromethod; type: functional; conditions: 330/88, 504 h
[5] = system: Mycobacterium kansasii; assay: Antimycobacterial activity against Mycobacterium kansasii isolate 235/80 after 7 days by micromethod; type: functional; conditions: isolate 235/80, 168 h
[6] = system: Mycobacterium kansasii; assay: Antimycobacterial activity against Mycobacterium kansasii isolate 235/80 after 14 days by micromethod; type: functional; conditions: isolate 235/80, 336 h
[7] = system: Mycobacterium kansasii; assay: Antimycobacterial activity against Mycobacterium kansasii isolate 235/80 after 21 days by micromethod; type: functional; conditions: isolate 235/80, 504 h
[8] = system: Mycobacterium kansasii; assay: Antimycobacterial activity against Mycobacterium kansasii isolate 6509/96 after 7 days by micromethod; type: functional; conditions: isolate 6509/96, 168 h
[9] = system: Mycobacterium kansasii; assay: Antimycobacterial activity against Mycobacterium kansasii isolate 6509/96 after 14 days by micromethod; type: functional; conditions: isolate 6509/96, 336 h
[10] = system: Mycobacterium kansasii; assay: Antimycobacterial activity against Mycobacterium kansasii isolate 6509/96 after 21 days by micromethod; type: functional; conditions: isolate 6509/96, 504 h
[11] = Solubility of the compound in Sula's semisynthetic medium up to 1 mM; type: physicochemical
[12] = system: Staphylococcus aureus; assay: Antibacterial activity against Staphylococcus aureus CCM 4516/08 incubated for 24 hrs under dark condition by microdilution broth assay; type: functional; conditions: CCM 4516/08, 24 h
Procedure, shortened: (§1)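 Broth microdilution per M07-A07, modified, in Mueller-Hinton broth adjusted to pH 7.4 (±0.2). Inoculum is prepared in sterile water to McFarland 0.5 (1.5 × 10⁸ CFU/mL). Plates are incubated in the dark at 35 °C in humid air. MIC is read after 24 and 48 h as at least 95% growth reduction versus control (IC₉₅).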

[13] = system: Staphylococcus aureus; assay: Antibacterial activity against Staphylococcus aureus CCM 4516/08 incubated for 48 hrs under dark condition by microdilution broth assay; type: functional; conditions: CCM 4516/08, 48 h; procedure, shortened: as §1
[14] = system: Staphylococcus aureus; assay: Antibacterial activity against methicillin-resistant Staphylococcus aureus H 5996/08 incubated for 24 hrs under dark condition by microdilution broth assay; type: functional; conditions: H 5996/08, 24 h
Procedure, shortened: (§2)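 Microdilution broth method modified per M07-A07, in Mueller-Hinton broth adjusted to pH 7.4 (±0.2). Inoculum made in sterile water to 0.5 McFarland (1.5 × 10⁸ CFU/mL). Plates incubated in the dark at 35 °C in a humid atmosphere, with reads at 24 and 48 h. MIC taken as at least 95% growth reduction (IC₉₅) versus control.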

[15] = system: Staphylococcus aureus; assay: Antibacterial activity against methicillin-resistant Staphylococcus aureus H 5996/08 incubated for 48 hrs under dark condition by microdilution broth assay; type: functional; conditions: H 5996/08, 48 h; procedure, shortened: as §2
[16] = system: Staphylococcus epidermidis; assay: Antibacterial activity against Staphylococcus epidermidis H 6966/08 incubated for 24 hrs under dark condition by microdilution broth assay; type: functional; conditions: H 6966/08, 24 h; procedure, shortened: as §1
[17] = system: Staphylococcus epidermidis; assay: Antibacterial activity against Staphylococcus epidermidis H 6966/08 incubated for 48 hrs under dark condition by microdilution broth assay; type: functional; conditions: H 6966/08, 48 h; procedure, shortened: as §1
[18] = system: Escherichia coli; assay: Antibacterial activity against Escherichia coli CCM 4517 incubated for 24 hrs under dark condition by microdilution broth assay; type: functional; conditions: CCM 4517, 24 h; procedure, shortened: as §1
[19] = system: Escherichia coli; assay: Antibacterial activity against Escherichia coli CCM 4517 incubated for 48 hrs under dark condition by microdilution broth assay; type: functional; conditions: CCM 4517, 48 h; procedure, shortened: as §1
[20] = system: Klebsiella pneumoniae; assay: Antibacterial activity against Klebsiella pneumoniae D 11750/08 up to 500 uM incubated for 24 to 48 hrs under dark condition by microdilution broth assay; type: functional; procedure, shortened: as §1
[21] = system: Klebsiella pneumoniae; assay: Antibacterial activity against ESBL positive Klebsiella pneumoniae J 14368/08 up to 500 uM incubated for 24 to 48 hrs under dark condition by microdilution broth assay; type: functional; procedure, shortened: as §1
[22] = system: Pseudomonas aeruginosa; assay: Antibacterial activity against Pseudomonas aeruginosa CCM 1961 up to 500 uM incubated for 24 to 48 hrs under dark condition by microdilution broth assay; type: functional; procedure, shortened: as §1
[23] = system: Pichia kudriavzevii; assay: Antifungal activity against Candida krusei E28 after 24 to 48 hrs hrs by microdilution broth assay; type: functional
Procedure, shortened: (§3)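 Broth microdilution per CLSI M27-A3 and M38-A2 in RPMI 1640 with glutamine, buffered to pH 7.0 with MOPS. Compounds are diluted in DMSO. Final inoculum is 5 × 10³ CFU/mL for yeasts and 0.5–5 × 10⁴ CFU/mL for moulds. Plates are incubated in the dark at 35 °C in humid air and read visually and/or at 540 nm after 24 and 48 h. MIC is ≥80% growth reduction (IC₈₀) for yeasts and ≥50% (IC₅₀) for filamentous fungi.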

[24] = system: Lichtheimia corymbifera; assay: Antifungal activity against Absidia corymbifera 272 after 24 to 48 hrs hrs by microdilution broth assay; type: functional; procedure, shortened: as §3
[25] = system: Enterococcus; assay: Antibacterial activity against Enterococcus sp. J 14365/08 incubated for 24 hrs under dark condition by microdilution broth assay; conditions: J 14365/08, 24 h
[26] = system: Enterococcus; assay: Antibacterial activity against Enterococcus sp. J 14365/08 incubated for 48 hrs under dark condition by microdilution broth assay; conditions: J 14365/08, 48 h

| SMILES | MIC [1] [µM] | MIC [2] [µM] | MIC [3] [µM] | MIC [4] [µM] | MIC [5] [µM] | MIC [6] [µM] | MIC [7] [µM] | MIC [8] [µM] | MIC [9] [µM] | MIC [10] [µM] | solubility [11] | MIC95 [12] [µM] | MIC95 [13] [µM] | MIC95 [14] [µM] | MIC95 [15] [µM] | MIC95 [16] [µM] | MIC95 [17] [µM] | MIC95 [18] [µM] | MIC95 [19] [µM] | Activity [20] | further results |
| --- | --- | --- | --- | --- | --- | --- | --- | --- | --- | --- | --- | --- | --- | --- | --- | --- | --- | --- | --- | --- | --- |
| O=C(CN1C(=O)CSC1=S)Nc1ccc(Cl)cc1 | 32 (≈ 9.63 µg/mL) | 62.5 (≈ 18.8 µg/mL) | 1000 (≈ 301 µg/mL) | 1000 (≈ 301 µg/mL) | 250 (≈ 75.2 µg/mL) | 500 (≈ 150 µg/mL) | 500 (≈ 150 µg/mL) | 125 (≈ 37.6 µg/mL) | 250 (≈ 75.2 µg/mL) | 250 (≈ 75.2 µg/mL) | Soluble | > 500 | > 500 | > 500 | > 500 | 500 (≈ 150 µg/mL) | > 500 | > 500 | > 500 | inactive | Activity [21]: inactive; Activity [22]: inactive; Activity [23]: inactive; Activity [24]: inactive; MIC95 [25]: 500 µM (≈ 150 µg/mL); MIC95 [26]: > 500 µM |
| O=C(O)CN1C(=O)/C(=C/c2cc(Br)ccc2O)SC1=S | 32 (≈ 12 µg/mL) | 62.5 (≈ 23.4 µg/mL) | 62.5 (≈ 23.4 µg/mL) | 62.5 (≈ 23.4 µg/mL) | 62.5 (≈ 23.4 µg/mL) | 62.5 (≈ 23.4 µg/mL) | 62.5 (≈ 23.4 µg/mL) | 62.5 (≈ 23.4 µg/mL) | 125 (≈ 46.8 µg/mL) | 250 (≈ 93.6 µg/mL) | Soluble | 250 (≈ 93.6 µg/mL) | 250 (≈ 93.6 µg/mL) | 125 (≈ 46.8 µg/mL) | 125 (≈ 46.8 µg/mL) | 62.5 (≈ 23.4 µg/mL) | 62.5 (≈ 23.4 µg/mL) | 500 (≈ 187 µg/mL) | 500 (≈ 187 µg/mL) | inactive | Activity [21]: inactive; Activity [22]: inactive; Activity [23]: inactive; Activity [24]: inactive; MIC95 [25]: 500 µM (≈ 187 µg/mL); MIC95 [26]: 500 µM (≈ 187 µg/mL) |
| O=C(CN1C(=O)/C(=C/c2ccccn2)SC1=S)Nc1ccc(Cl)cc1 | > 250 | > 250 | > 250 | > 250 | > 250 | > 250 | > 250 | > 250 | > 250 | > 250 | Soluble | > 125 | > 125 | > 125 | > 125 | > 125 | > 125 | > 125 | > 125 | inactive | Activity [21]: inactive; Activity [22]: inactive; Activity [23]: inactive; Activity [24]: inactive; MIC95 [25]: 125 µM (≈ 48.7 µg/mL); MIC95 [26]: > 125 µM |
| O=C(O)CN1C(=O)/C(=C/c2cc(Cl)ccc2O)SC1=S | 32 (≈ 10.6 µg/mL) | 62.5 (≈ 20.6 µg/mL) | 62.5 (≈ 20.6 µg/mL) | 62.5 (≈ 20.6 µg/mL) | 32 (≈ 10.6 µg/mL) | 62.5 (≈ 20.6 µg/mL) | 62.5 (≈ 20.6 µg/mL) | 32 (≈ 10.6 µg/mL) | 62.5 (≈ 20.6 µg/mL) | 125 (≈ 41.2 µg/mL) | Soluble | 250 (≈ 82.4 µg/mL) | 250 (≈ 82.4 µg/mL) | 125 (≈ 41.2 µg/mL) | 125 (≈ 41.2 µg/mL) | 62.5 (≈ 20.6 µg/mL) | 62.5 (≈ 20.6 µg/mL) | 500 (≈ 165 µg/mL) | > 500 | inactive | Activity [21]: inactive; Activity [22]: inactive; Activity [23]: inactive; Activity [24]: inactive; MIC95 [25]: 125 µM (≈ 41.2 µg/mL); MIC95 [26]: 500 µM (≈ 165 µg/mL) |
